Data from ChEMBL document CHEMBL2062460, “Disubstituted thiourea derivatives and their activity on CNS: synthesis and biological evaluation” (Eur J Med Chem, 2012).
Values after ≈ are worked out from the molar mass of the structure shown. Active and inactive are the calls of the source. No cut-off for these calls is given here.

How the values were obtained:
Escherichia coli [1] = test: Antibacterial activity against Escherichia coli ATCC 25922 at 400 ug/disc after 18 hrs by disc diffusion method; type: functional, organism-based
Outline: (§1)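 Disc diffusion per CLSI on Mueller–Hinton II agar; 9 mm paper discs loaded from methanol or DMSO solutions to 400 µg per disc, dried; growth inhibition zone diameter read after 18 h at 35 °C.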

Staphylococcus aureus [2] = test: Antibacterial activity against Staphylococcus aureus ATCC 29213 after 18 hrs by twofold serial agar dilution technique; type: functional; conditions: ATCC 29213, 18 h
Outline: (§2)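 Twofold serial agar dilution on Mueller–Hinton II agar, following CLSI guidelines. Compounds were dissolved in methanol or DMSO and tested at final agar concentrations of 3.125–400 µg/mL. Final inoculum was 10^4 CFU/mL.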

Staphylococcus aureus [3] = test: Antibacterial activity against Staphylococcus aureus NCTC 4163 after 18 hrs by twofold serial agar dilution technique; type: functional; conditions: NCTC 4163, 18 h; outline: as §2
Proteus vulgaris = test: Antibacterial activity against Proteus vulgaris NCTC 4635 at 400 ug/disc after 18 hrs by disc diffusion method; type: functional, organism-based; outline: as §1
[4] = test system: Staphylococcus epidermidis; test: Antibacterial activity against methicillin-resistant Staphylococcus epidermidis clinical isolate 343/09 after 18 hrs by twofold serial agar dilution technique; type: functional; conditions: clinical isolate 343/09, 18 h
Outline: (§3)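 Clinical isolates came from patients in Warsaw Medical University Hospitals and were classed as methicillin-susceptible or -resistant. MIC was determined by twofold serial agar dilution on Mueller–Hinton II agar (CLSI), 3.125–400 µg/mL in agar, with compounds in methanol or DMSO. Inoculum was 10^4 CFU/mL and plates were read after 18 h at 35 °C.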

Escherichia coli [5] = test: Antibacterial activity against Escherichia coli NCTC 8196 at 400 ug/disc after 18 hrs by disc diffusion method; type: functional, organism-based; outline: as §1
[6] = test system: Staphylococcus epidermidis; test: Antibacterial activity against methicillin-resistant Staphylococcus epidermidis clinical isolate 316/08 after 18 hrs by twofold serial agar dilution technique; type: functional; conditions: clinical isolate 316/08, 18 h; outline: as §3
Micrococcus luteus [7] = test: Antibacterial activity against Micrococcus luteus ATCC 10240 at 400 ug/disc after 18 hrs by disc diffusion method; type: functional; conditions: ATCC 10240, 18 h, read-out: DIZ; outline: as §1
Candida albicans [8] = test: Antifungal activity against Candida albicans ATCC 10231 at 400 ug/disc after 18 hrs by disc diffusion method; type: functional, organism-based
Outline: (§4)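 Yeasts tested by disc diffusion (CLSI) on RPMI agar with 2% glucose; 9 mm paper discs bearing 400 µg compound from methanol or DMSO solution; inhibition zone diameter read after 18 h at 35 °C.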

[9] = test system: Staphylococcus epidermidis; test: Antibacterial activity against Staphylococcus epidermidis ATCC 12228 after 18 hrs by twofold serial agar dilution technique; type: functional; conditions: ATCC 12228, 18 h; outline: as §2
[10] = test system: Staphylococcus epidermidis; test: Antibacterial activity against methicillin-resistant Staphylococcus epidermidis clinical isolate 341/09 after 18 hrs by twofold serial agar dilution technique; type: functional; conditions: clinical isolate 341/09, 18 h; outline: as §3
Staphylococcus aureus [11] = test: Antibacterial activity against methicillin-resistant Staphylococcus aureus clinical isolate 306/08 after 18 hrs by twofold serial agar dilution technique; type: functional; conditions: clinical isolate 306/08, 18 h; outline: as §3
Staphylococcus aureus [12] = test: Antibacterial activity against methicillin-resistant Staphylococcus aureus clinical isolate 277/08 after 18 hrs by twofold serial agar dilution technique; type: functional; conditions: clinical isolate 277/08, 18 h; outline: as §3
[13] = test system: Bordetella bronchiseptica; test: Antibacterial activity against Bordetella bronchiseptica ATCC 4617 at 400 ug/disc after 18 hrs by disc diffusion method; type: functional, organism-based; outline: as §1
Staphylococcus aureus [14] = test: Antibacterial activity against Staphylococcus aureus NCTC 4163 at 400 ug/disc after 18 hrs by disc diffusion method; type: functional; outline: as §1
Candida parapsilosis = test: Antifungal activity against Candida parapsilosis ATCC 22019 at 400 ug/disc after 18 hrs by disc diffusion method; type: functional, organism-based; outline: as §4
Micrococcus luteus [15] = test: Antibacterial activity against Micrococcus luteus ATCC 9341 after 18 hrs by twofold serial agar dilution technique; type: functional; conditions: ATCC 9341, 18 h
Staphylococcus aureus [16] = test: Antibacterial activity against methicillin-susceptible Staphylococcus aureus clinical isolate 261/08 after 18 hrs by twofold serial agar dilution technique; type: functional; conditions: clinical isolate 261/08, 18 h; outline: as §3
[17] = test system: Staphylococcus epidermidis; test: Antibacterial activity against methicillin-resistant Staphylococcus epidermidis clinical isolate 311/08 after 18 hrs by twofold serial agar dilution technique; type: functional; conditions: clinical isolate 311/08, 18 h; outline: as §3
Staphylococcus aureus [18] = test: Antibacterial activity against methicillin-susceptible Staphylococcus aureus clinical isolate 268/08 after 18 hrs by twofold serial agar dilution technique; type: functional; conditions: clinical isolate 268/08, 18 h; outline: as §3
Staphylococcus aureus [19] = test: Antibacterial activity against methicillin-resistant Staphylococcus aureus clinical isolate 325/09 after 18 hrs by twofold serial agar dilution technique; type: functional; conditions: clinical isolate 325/09, 18 h; outline: as §3
Pseudomonas aeruginosa = test: Antibacterial activity against Pseudomonas aeruginosa ATCC 27853 at 400 ug/disc after 18 hrs by disc diffusion method; type: functional, organism-based; outline: as §1
[20] = Cytotoxicity against human MT4 cells after 96 hrs by MTT assay; type: cell-based
Staphylococcus aureus [21] = test: Antibacterial activity against Staphylococcus aureus ATCC 25923 after 18 hrs by twofold serial agar dilution technique; type: functional; conditions: ATCC 25923, 18 h; outline: as §2
Staphylococcus aureus [22] = test: Antibacterial activity against methicillin-susceptible Staphylococcus aureus clinical isolate 256/08 after 18 hrs by twofold serial agar dilution technique; type: functional; conditions: clinical isolate 256/08, 18 h; outline: as §3
Candida albicans [23] = test: Antifungal activity against Candida albicans ATCC 90028 at 400 ug/disc after 18 hrs by disc diffusion method; type: functional, organism-based; outline: as §4

| Compound | diameter of the inhibition zone (DIZ) (Escherichia coli [1]) | MIC (Staphylococcus aureus [2]) | MIC (Staphylococcus aureus [3]) | diameter of the inhibition zone (DIZ) (Proteus vulgaris) | MIC [4] | diameter of the inhibition zone (DIZ) (Escherichia coli [5]) | MIC [6] | zone of inhibition at 400 µg/disc (Micrococcus luteus [7]) | diameter of the inhibition zone (DIZ) (Candida albicans [8]) | MIC [9] | MIC [10] | MIC (Staphylococcus aureus [11]) | MIC (Staphylococcus aureus [12]) | diameter of the inhibition zone (DIZ) [13] | diameter of the inhibition zone (DIZ) (Candida parapsilosis) | MIC (Micrococcus luteus [15]) | MIC (Staphylococcus aureus [16]) | MIC [17] | MIC (Staphylococcus aureus [18]) | MIC (Staphylococcus aureus [19]) | further results |
| --- | --- | --- | --- | --- | --- | --- | --- | --- | --- | --- | --- | --- | --- | --- | --- | --- | --- | --- | --- | --- | --- |
| S=C(Nc1ccccc1)Nc1nc[nH]n1 | inactive | 100 µg/mL (≈ 456 µM) | 100 µg/mL (≈ 456 µM) | inactive | 50 µg/mL (≈ 228 µM) | inactive | 100 µg/mL (≈ 456 µM) | 12 mm | inactive | 50 µg/mL (≈ 228 µM) | 100 µg/mL (≈ 456 µM) | 50 µg/mL (≈ 228 µM) | 50 µg/mL (≈ 228 µM) | inactive | inactive | 50 µg/mL (≈ 228 µM) | 50 µg/mL (≈ 228 µM) | 100 µg/mL (≈ 456 µM) | 50 µg/mL (≈ 228 µM) | 50 µg/mL (≈ 228 µM) | diameter of the inhibition zone (DIZ) (Staphylococcus aureus [14]): inactive; diameter of the inhibition zone (DIZ) (Pseudomonas aeruginosa): inactive; CC50 at 96 h [20]: > 100 µM; MIC (Staphylococcus aureus [21]): 100 µg/mL (≈ 456 µM); MIC (Staphylococcus aureus [22]): 50 µg/mL (≈ 228 µM); diameter of the inhibition zone (DIZ) (Candida albicans [23]): inactive |
| Fc1ccc(NC(=S)Nc2nc[nH]n2)cc1 | inactive | 25 µg/mL (≈ 105 µM) | 50 µg/mL (≈ 211 µM) | inactive | 50 µg/mL (≈ 211 µM) | inactive | 100 µg/mL (≈ 421 µM) | 23 mm | inactive | 25 µg/mL (≈ 105 µM) | 100 µg/mL (≈ 421 µM) | 50 µg/mL (≈ 211 µM) | 50 µg/mL (≈ 211 µM) | inactive | inactive | 6.25 µg/mL (≈ 26.3 µM) | 50 µg/mL (≈ 211 µM) | 50 µg/mL (≈ 211 µM) | 100 µg/mL (≈ 421 µM) | 50 µg/mL (≈ 211 µM) | zone of inhibition at 400 µg/disc (Staphylococcus aureus [14]; NCTC 4163, 18 h, read-out: DIZ): 14 mm; diameter of the inhibition zone (DIZ) (Pseudomonas aeruginosa): inactive; CC50 at 96 h [20]: > 100 µM; MIC (Staphylococcus aureus [21]): 50 µg/mL (≈ 211 µM); MIC (Staphylococcus aureus [22]): 50 µg/mL (≈ 211 µM); diameter of the inhibition zone (DIZ) (Candida albicans [23]): inactive |
